Blank lines part the entries; values can stand above or below the molecule they belong to.
Legend:
[1] = target: Proteasome subunit beta type-8 (β5i, LMP7) (Homo sapiens) (UniProt P28062); test: Inhibition of catalytic activity of immunoproteasome 20s subunit beta5 in human Raji cells incubated for 1 hr by BODIPY(TMR)-NC-005-VS probe based competitive activity based protein profiling assay
[2] = target: T1, Proteasome Macropain subunit MB1 (Homo sapiens) (UniProt P28074); test: (§1) Inhibition of catalytic activity of constitutive proteasome 20s subunit beta5 in human Raji cells incubated for 1 hr by BODIPY(TMR)-NC-005-VS probe based competitive activity based protein profiling assay; type: cell-based
T1 sequence (whole entry): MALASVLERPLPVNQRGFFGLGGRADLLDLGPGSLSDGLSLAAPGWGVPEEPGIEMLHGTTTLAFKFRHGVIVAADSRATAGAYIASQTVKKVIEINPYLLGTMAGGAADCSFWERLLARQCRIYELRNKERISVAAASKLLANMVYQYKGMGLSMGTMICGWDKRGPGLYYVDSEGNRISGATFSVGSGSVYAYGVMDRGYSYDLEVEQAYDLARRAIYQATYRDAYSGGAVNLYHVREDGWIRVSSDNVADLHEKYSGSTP

[3] = target: T2, Proteasome Macropain subunit MB1 (Homo sapiens, UniProt P28074); test: as §1; type: cell-based
T2 sequence (P28074 whole entry): T1 sequence (whole entry)

[4] = target: T3, Proteasome component C5 (Homo sapiens) (UniProt P20618); test: Inhibition of catalytic activity of constitutive proteasome 20s subunit beta1 in human Raji cells incubated for 1 hr by Cy5-NC-001 probe based competitive activity based protein profiling assay; type: cell-based
T3 sequence (whole entry): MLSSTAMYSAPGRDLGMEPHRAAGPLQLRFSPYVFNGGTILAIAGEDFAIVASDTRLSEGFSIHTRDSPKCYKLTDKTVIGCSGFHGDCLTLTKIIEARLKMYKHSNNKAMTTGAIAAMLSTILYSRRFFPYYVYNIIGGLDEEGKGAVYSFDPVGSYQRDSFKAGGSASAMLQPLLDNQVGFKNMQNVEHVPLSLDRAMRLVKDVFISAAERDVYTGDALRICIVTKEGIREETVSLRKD

[5] = target: Proteasome subunit beta type-9 (β1i, LMP2) (Homo sapiens) (UniProt P28065); test: Inhibition of catalytic activity of immunoproteasome 20s subunit beta1 in human Raji cells incubated for 1 hr by Cy5-NC-001 probe based competitive activity based protein profiling assay
[6] = target: Proteasome subunit beta type-8 (β5i, LMP7) (Homo sapiens) (UniProt P28062); test: Inhibition of catalytic activity of immunoproteasome 20s subunit beta5 in human Raji cells assessed as residual activity at 0.01 uM incubated for 1 hr by BODIPY(TMR)-NC-005-VS probe based competitive activity based protein profiling assay relative to control
[7] = target: T1, Proteasome Macropain subunit MB1 (Homo sapiens); test: Inhibition of catalytic activity of constitutive proteasome 20s subunit beta5 in human Raji cells assessed as residual activity at 0.01 uM incubated for 1 hr by BODIPY(TMR)-NC-005-VS probe based activity based protein profiling assay relative to control; type: cell-based
Procedure, shortened: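 Initial screen in Raji cell extracts. Inhibitor at 0.01, 0.1, 1.0 and 10.0 µM final for 1 h at 37 °C, then ABP cocktail 1 h. In-gel fluorescence of β5c/β5i bands normalized to mock-treated extract, giving residual activity. Run once. IC50s from this screen feed the β5i/β5c ratio.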

[8] = target: Proteasome Macropain subunit (Homo sapiens) (UniProt P49721); test: Inhibition of catalytic activity of constitutive proteasome 20s subunit beta2 in human Raji cells incubated for 1 hr by BODIPY(FL)-LU-112 probe based competitive activity based protein profiling assay; type: cell-based

SMILES: COc1ccc(C[C@H](NC(=O)[C@H](Cc2ccc(-c3ccccc3)cc2)NC(=O)CN2CCOCC2)C(=O)N[C@@H](CC(C)C)C(=O)[C@@]2(C)CO2)cc1
IC50 [3]: < 10 nM | Activity [6]: 44% | Activity [7]: 23%

SMILES: CC(C)C[C@H](NC(=O)[C@H](Cc1ccccc1)NC(=O)[C@H](Cc1cccc2ccccc12)NC(=O)[C@H](Cc1ccccc1)N=[N+]=[N-])C(=O)[C@@]1(C)CO1
IC50 [3]: < 10 nM | Activity [6]: 28% | Activity [7]: 12%

SMILES: CC(C)C[C@H](NC(=O)[C@H](Cc1ccccc1)NC(=O)[C@H](Cc1c[nH]c2ccccc12)NC(=O)[C@H](Cc1ccccc1)N=[N+]=[N-])C(=O)[C@@]1(C)CO1
IC50 [3]: < 10 nM | Activity [6]: 49% | Activity [7]: 16%

SMILES: COc1ccc(C[C@H](NC(=O)[C@H](Cc2ccccc2)N=[N+]=[N-])C(=O)N[C@@H](Cc2ccccc2)C(=O)N[C@@H](CC(C)C)C(=O)[C@@]2(C)CO2)cc1
pIC50(app) [1]: 8.11 | pIC50(app) [2]: 8.68 | IC50 [3]: 2.1 nM | pIC50(app) [8]: 6.95 | pIC50(app) [4]: 6.75 | pIC50(app) [5]: 6.88

SMILES: CC(C)C[C@H](NC(=O)[C@H](Cc1ccccc1)NC(=O)[C@H](CCc1ccccc1)NC(=O)[C@H](Cc1ccccc1)N=[N+]=[N-])C(=O)[C@@]1(C)CO1
pIC50(app) [1]: 8.29 | pIC50(app) [2]: 8.53 | IC50 [3]: 3 nM | pIC50(app) [8]: 7.22 | pIC50(app) [4]: < 4 | pIC50(app) [5]: 6.79

SMILES: COc1ccc(C[C@H](NC(=O)[C@H](Cc2cccc3ccccc23)NC(=O)CN2CCOCC2)C(=O)N[C@@H](CC(C)C)C(=O)[C@@]2(C)CO2)cc1
IC50 [3]: < 10 nM | Activity [6]: 36% | Activity [7]: 30%

SMILES: CC(C)C[C@H](NC(=O)[C@H](Cc1ccccc1)NC(=O)[C@H](Cc1ccc(-c2ccccc2)cc1)NC(=O)[C@H](Cc1ccccc1)N=[N+]=[N-])C(=O)[C@@]1(C)CO1
IC50 [3]: < 10 nM | Activity [6]: 28% | Activity [7]: 9%

SMILES: COc1ccc(C[C@H](NC(=O)[C@H](Cc2ccc3ccccc3c2)NC(=O)CN2CCOCC2)C(=O)N[C@@H](CC(C)C)C(=O)[C@@]2(C)CO2)cc1
IC50 [3]: < 10 nM | Activity [6]: 23% | Activity [7]: 9%

SMILES: CC(C)C[C@H](NC(=O)[C@H](Cc1ccccc1)NC(=O)[C@H](Cc1ccc2ccccc2c1)NC(=O)[C@H](Cc1ccccc1)N=[N+]=[N-])C(=O)[C@@]1(C)CO1
IC50 [3]: < 10 nM | Activity [6]: 49% | Activity [7]: 14%

SMILES: CC(C)C[C@H](NC(=O)[C@H](Cc1ccccc1)NC(=O)[C@@H](NC(=O)[C@H](Cc1ccccc1)N=[N+]=[N-])c1ccccc1)C(=O)[C@@]1(C)CO1
IC50 [3]: < 10 nM | Activity [6]: 56% | Activity [7]: 44%

Second part, the molecule after the results:

pIC50(app) [1]: 4.78 | pIC50(app) [2]: 7.13 | IC50 [3]: 20 to 74.7 nM | pIC50(app) [4]: < 4 | pIC50(app) [5]: < 4
SMILES: C[C@H](NC(=O)[C@H](Cc1ccccc1)NC(=O)[C@H](CC1CCC(C2CCCCC2)CC1)NC(=O)[C@H](Cc1ccccc1)N=[N+]=[N-])C(=O)[C@@]1(C)CO1 (stereo partly drawn)

IC50 [3]: < 10 nM | Activity [6]: 15% | Activity [7]: 6%
SMILES: Cc1ccc(C[C@H](NC(=O)[C@H](Cc2ccccc2)N=[N+]=[N-])C(=O)N[C@@H](Cc2ccccc2)C(=O)N[C@@H](CC(C)C)C(=O)[C@@]2(C)CO2)cc1

pIC50(app) [1]: 7.67 | pIC50(app) [2]: 8.68 | IC50 [3]: 2.1 nM | pIC50(app) [8]: 7.18 | pIC50(app) [4]: < 4 | pIC50(app) [5]: 6.05
SMILES: COC1CCC(C[C@H](NC(=O)[C@H](Cc2ccccc2)N=[N+]=[N-])C(=O)N[C@@H](Cc2ccccc2)C(=O)N[C@@H](CC(C)C)C(=O)[C@@]2(C)CO2)CC1 (stereo partly drawn)

pIC50(app) [8]: 7.18 | pIC50(app) [4]: < 4 | pIC50(app) [5]: 6.91
SMILES: CC(C)C[C@H](NC(=O)[C@H](Cc1ccccc1)NC(=O)[C@H](Cc1ccccc1)NC(=O)[C@H](Cc1ccccc1)N=[N+]=[N-])C(=O)[C@@]1(C)CO1

pIC50(app) [1]: 6.36 | pIC50(app) [2]: 7.77 | IC50 [3]: 17 to 19 nM | pIC50(app) [4]: < 4 | pIC50(app) [5]: < 4
SMILES: CC(C)C[C@H](NC(=O)[C@H](Cc1ccccc1)NC(=O)[C@H](CC1CCC(C2CCCCC2)CC1)NC(=O)[C@H](Cc1ccccc1)N=[N+]=[N-])C(=O)[C@@]1(C)CO1 (stereo partly drawn)

— ChEMBL document CHEMBL4477237, “Structure-Based Design of β5c Selective Inhibitors of Human Constitutive Proteasomes” (J Med Chem, 2016)
